Experiments:
[1] = target: T1, 5-hydroxytryptamine receptor 1A (Rattus norvegicus, UniProt P19327); experiment: In vitro binding affinity towards the 5-hydroxytryptamine 1A receptor was evaluated
T1 sequence (P19327 whole entry): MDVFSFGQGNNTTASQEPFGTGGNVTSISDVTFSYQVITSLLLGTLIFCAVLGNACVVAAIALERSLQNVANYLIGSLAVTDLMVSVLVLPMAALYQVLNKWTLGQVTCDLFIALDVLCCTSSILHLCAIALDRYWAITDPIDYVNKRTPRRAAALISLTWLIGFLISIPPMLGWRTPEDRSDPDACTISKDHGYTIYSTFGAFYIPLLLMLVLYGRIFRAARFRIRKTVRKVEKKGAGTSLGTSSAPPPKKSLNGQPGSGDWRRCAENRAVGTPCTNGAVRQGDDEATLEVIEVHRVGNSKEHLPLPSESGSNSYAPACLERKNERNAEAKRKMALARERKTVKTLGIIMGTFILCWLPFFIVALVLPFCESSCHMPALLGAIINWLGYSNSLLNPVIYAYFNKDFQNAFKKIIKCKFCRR
Summary of the method: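 Receptor binding at the 5-HT1A site, reported as IC50. Each value is the mean IC50 ± standard error of at least three experiments, each run in triplicate.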

[2] = target: 5-hydroxytryptamine receptor 1B (Rattus norvegicus) (UniProt P28564); experiment: In vitro binding affinity towards the 5-hydroxytryptamine 1B receptor at 10 e-6 M
Summary of the method: (§1)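 Radioligand binding in vitro. Values are mean percent inhibition at 10⁻⁶ M, from at least three experiments each run in triplicate.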

[3] = target: T2, 5-hydroxytryptamine receptor 2C (Rattus norvegicus) (UniProt P08909); experiment: In vitro binding affinity towards the 5-hydroxytryptamine 1C receptor at 10 e-6 M; summary of the method: as §1
T2 sequence (whole entry): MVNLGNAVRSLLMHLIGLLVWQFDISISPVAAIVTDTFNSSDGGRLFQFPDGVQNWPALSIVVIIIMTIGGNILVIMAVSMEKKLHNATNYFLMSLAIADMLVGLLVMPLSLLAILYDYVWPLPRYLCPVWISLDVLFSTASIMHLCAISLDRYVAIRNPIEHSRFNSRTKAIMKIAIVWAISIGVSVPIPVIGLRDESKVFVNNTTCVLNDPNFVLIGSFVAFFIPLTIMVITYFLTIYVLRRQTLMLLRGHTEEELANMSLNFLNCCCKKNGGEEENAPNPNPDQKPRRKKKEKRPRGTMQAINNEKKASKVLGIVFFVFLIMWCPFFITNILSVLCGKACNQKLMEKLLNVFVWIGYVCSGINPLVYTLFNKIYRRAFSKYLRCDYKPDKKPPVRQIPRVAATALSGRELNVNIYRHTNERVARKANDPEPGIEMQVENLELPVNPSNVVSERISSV

[4] = target: Serotonin 2 (5-HT2) receptor (Rattus norvegicus) (UniProt P30994+P08909+P14842); experiment: (§2) In vitro binding affinity towards the 5-hydroxytryptamine 2 receptor at 10 e-6 M; format: protein assay; summary of the method: as §1
[5] = target: T3, Adrenergic receptor alpha-1 (Rattus norvegicus, UniProt P15823+P23944+P43140); experiment: In vitro binding affinity towards the anor-adrenergic alpha-1 receptor at 10 e-6 M; format: protein assay; summary of the method: as §1
T3 sequence (P15823 whole entry): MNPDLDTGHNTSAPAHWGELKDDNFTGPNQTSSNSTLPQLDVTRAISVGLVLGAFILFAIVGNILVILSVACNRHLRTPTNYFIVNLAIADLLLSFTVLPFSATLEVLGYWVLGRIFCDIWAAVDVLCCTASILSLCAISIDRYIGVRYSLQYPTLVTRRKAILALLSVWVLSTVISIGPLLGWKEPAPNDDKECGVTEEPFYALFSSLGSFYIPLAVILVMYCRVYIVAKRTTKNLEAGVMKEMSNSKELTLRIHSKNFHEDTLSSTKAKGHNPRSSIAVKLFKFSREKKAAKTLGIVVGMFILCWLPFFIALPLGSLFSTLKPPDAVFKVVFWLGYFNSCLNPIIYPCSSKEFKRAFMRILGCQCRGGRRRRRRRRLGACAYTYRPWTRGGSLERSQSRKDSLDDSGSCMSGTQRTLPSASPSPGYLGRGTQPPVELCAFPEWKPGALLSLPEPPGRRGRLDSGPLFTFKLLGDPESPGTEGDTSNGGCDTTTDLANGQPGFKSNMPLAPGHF
T3 sequence (P23944 whole entry): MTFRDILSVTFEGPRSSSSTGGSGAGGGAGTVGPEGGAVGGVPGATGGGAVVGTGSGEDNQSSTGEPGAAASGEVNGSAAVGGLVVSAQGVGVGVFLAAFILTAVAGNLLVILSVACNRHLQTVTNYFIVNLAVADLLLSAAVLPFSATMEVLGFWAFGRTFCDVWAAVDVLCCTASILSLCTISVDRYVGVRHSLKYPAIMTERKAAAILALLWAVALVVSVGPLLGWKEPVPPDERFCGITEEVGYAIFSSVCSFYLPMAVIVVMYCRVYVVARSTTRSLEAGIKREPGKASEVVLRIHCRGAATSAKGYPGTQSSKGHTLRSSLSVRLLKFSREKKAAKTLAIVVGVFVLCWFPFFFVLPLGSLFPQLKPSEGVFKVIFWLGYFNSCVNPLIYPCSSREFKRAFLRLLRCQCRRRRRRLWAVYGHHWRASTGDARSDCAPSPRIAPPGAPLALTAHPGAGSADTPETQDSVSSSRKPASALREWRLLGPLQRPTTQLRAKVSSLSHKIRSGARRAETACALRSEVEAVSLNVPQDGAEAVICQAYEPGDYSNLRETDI
T3 sequence (P43140 whole entry): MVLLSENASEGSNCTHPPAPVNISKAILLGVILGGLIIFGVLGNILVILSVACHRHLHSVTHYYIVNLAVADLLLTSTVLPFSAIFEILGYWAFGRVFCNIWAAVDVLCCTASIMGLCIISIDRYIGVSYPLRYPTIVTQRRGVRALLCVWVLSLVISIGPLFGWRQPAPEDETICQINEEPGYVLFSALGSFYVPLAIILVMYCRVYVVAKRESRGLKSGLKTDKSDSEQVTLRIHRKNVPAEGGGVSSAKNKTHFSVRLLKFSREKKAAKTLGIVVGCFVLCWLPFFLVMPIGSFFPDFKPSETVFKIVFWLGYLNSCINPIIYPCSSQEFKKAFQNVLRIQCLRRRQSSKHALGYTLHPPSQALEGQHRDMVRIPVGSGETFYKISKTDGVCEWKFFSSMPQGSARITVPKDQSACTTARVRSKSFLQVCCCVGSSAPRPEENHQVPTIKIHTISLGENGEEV

[6] = target: D(1A) dopamine receptor (Rattus norvegicus) (UniProt P18901); experiment: In vitro binding affinity towards the dopamine receptor D1 at 10 e-6 M; summary of the method: as §1
[7] = target: D(2) dopamine receptor (Rattus norvegicus) (UniProt P61169); experiment: In vitro binding affinity towards the dopamine receptor D2 at 10 e-6 M; summary of the method: as §1
Rattus norvegicus [8] = experiment: Minimum effective dose administered subcutaneously to block the effect of 8-hydroxy-DPAT; format: functional
Summary of the method: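 Rats pretreated sc with vehicle or test agent, then given 8-OH-DPAT iv 30 min later to induce the behavioral syndrome. Groups of at least 10 rats were used, and the 8-OH-DPAT ED50 was determined by the sequential up/down method.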

[9] = target: Adrenergic receptor alpha-2 (Rattus norvegicus) (UniProt P22086+P19328+P22909); experiment: In vitro binding affinity towards the noradrenergic alpha-2 receptor at 10 e-6 M; format: protein assay; summary of the method: as §1
[10] = target: Adrenergic receptor beta (Rattus norvegicus) (UniProt P18090+P10608+P26255); experiment: (§3) In vitro binding affinity towards the noradrenergic beta receptor at 10 e-6 M; format: protein assay
Summary of the method: (§4)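 Radioligand binding at the receptor site, run at 10⁻⁶ M. Reported as mean percent inhibition from at least three experiments, each performed in triplicate.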

[11] = target: T3, Adrenergic receptor alpha-1; experiment: In vitro binding affinity towards the noradrenergic alpha-1 receptor at 10 e-6 M; format: protein assay; summary of the method: as §1
Rattus norvegicus [12] = experiment: Decrease in hippocampal level of 5-HTat preinjection of 0.1 mg/kg, sc; format: functional, Hippocampus; details: route subcutaneous
Rattus norvegicus [13] = experiment: Decrease in hippocampal level of 5-HT at preinjection of 1 mg/kg, sc; format: functional, Hippocampus; details: route subcutaneous
Adrenergic receptor beta = Adrenergic receptor beta (Rattus norvegicus, UniProt P18090+P10608+P26255); experiment: as §3; format: protein assay; summary of the method: as §4
[14] = target: Serotonin 2 (5-HT2) receptor (Rattus norvegicus, UniProt P30994+P08909+P14842); experiment: as §2; format: protein assay; summary of the method: as §1
[15] = target: T3, Adrenergic receptor alpha-1; experiment: In vitro binding affinity towards the alpha-1 receptor at 10 e-6 M; format: protein assay; summary of the method: as §1
Rattus norvegicus [16] = experiment: Decrease in hippocampal level of 5-HT at preinjection of 5 mg/kg, sc; format: functional, Hippocampus; details: route subcutaneous
Summary of the method: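 Microdialysis in conscious, freely moving rats. Test agent given sc, and extracellular 5-HT measured in hippocampus for up to 2.5 h after dosing. Values expressed as % of preinjection control levels.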

5-hydroxytryptamine receptor 1B (Rattus norvegicus), sequence (P28564 whole entry): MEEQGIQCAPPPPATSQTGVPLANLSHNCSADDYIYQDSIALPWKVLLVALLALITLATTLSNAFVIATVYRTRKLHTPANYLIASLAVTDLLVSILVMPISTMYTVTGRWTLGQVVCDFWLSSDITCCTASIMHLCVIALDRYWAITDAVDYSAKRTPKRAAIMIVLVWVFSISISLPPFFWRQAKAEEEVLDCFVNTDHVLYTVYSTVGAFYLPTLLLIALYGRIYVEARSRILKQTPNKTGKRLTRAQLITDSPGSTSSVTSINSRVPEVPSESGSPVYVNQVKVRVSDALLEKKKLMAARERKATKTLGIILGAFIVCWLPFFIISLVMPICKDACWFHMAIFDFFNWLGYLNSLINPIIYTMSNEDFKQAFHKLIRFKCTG
D(1A) dopamine receptor (Rattus norvegicus), sequence (P18901 whole entry): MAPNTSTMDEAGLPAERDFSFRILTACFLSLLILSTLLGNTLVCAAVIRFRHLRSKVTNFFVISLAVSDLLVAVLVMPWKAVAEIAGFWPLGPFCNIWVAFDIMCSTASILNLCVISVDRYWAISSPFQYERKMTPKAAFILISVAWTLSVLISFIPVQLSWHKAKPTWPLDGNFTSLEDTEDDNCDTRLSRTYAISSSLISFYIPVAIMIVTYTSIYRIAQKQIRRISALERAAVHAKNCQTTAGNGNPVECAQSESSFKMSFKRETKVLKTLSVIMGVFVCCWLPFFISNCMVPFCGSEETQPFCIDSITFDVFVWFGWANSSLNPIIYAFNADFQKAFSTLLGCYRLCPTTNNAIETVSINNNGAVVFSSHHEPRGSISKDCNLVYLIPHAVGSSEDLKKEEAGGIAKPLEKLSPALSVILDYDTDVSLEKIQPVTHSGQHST
D(2) dopamine receptor (Rattus norvegicus), sequence (P61169 whole entry): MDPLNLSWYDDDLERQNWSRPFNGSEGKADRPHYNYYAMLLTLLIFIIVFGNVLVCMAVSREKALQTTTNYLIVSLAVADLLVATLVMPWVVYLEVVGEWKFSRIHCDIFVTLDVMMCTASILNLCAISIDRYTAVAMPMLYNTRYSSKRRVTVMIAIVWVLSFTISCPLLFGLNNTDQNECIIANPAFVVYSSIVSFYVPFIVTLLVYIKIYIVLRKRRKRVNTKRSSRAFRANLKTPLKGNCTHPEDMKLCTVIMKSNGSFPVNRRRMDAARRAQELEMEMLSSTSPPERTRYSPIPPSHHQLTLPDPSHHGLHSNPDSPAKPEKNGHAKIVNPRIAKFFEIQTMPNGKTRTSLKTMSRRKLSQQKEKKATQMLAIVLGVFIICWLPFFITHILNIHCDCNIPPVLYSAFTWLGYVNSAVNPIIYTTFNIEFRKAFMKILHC
Serotonin 2 (5-HT2) receptor (Rattus norvegicus), sequence (P14842 whole entry, looked up, one chain of several): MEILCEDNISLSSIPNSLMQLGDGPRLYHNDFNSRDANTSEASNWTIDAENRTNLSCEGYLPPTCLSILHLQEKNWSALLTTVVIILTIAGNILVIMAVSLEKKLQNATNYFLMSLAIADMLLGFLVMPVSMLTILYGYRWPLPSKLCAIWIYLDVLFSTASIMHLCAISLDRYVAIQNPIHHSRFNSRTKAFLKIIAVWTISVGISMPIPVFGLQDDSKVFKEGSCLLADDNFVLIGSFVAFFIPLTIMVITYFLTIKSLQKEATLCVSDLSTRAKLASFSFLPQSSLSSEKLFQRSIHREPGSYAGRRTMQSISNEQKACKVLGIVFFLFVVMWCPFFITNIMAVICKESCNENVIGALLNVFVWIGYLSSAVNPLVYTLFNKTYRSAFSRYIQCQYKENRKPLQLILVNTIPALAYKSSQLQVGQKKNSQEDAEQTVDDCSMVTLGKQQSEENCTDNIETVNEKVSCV
Serotonin 2 (5-HT2) receptor (Rattus norvegicus), sequence (P30994 whole entry, looked up, one chain of several): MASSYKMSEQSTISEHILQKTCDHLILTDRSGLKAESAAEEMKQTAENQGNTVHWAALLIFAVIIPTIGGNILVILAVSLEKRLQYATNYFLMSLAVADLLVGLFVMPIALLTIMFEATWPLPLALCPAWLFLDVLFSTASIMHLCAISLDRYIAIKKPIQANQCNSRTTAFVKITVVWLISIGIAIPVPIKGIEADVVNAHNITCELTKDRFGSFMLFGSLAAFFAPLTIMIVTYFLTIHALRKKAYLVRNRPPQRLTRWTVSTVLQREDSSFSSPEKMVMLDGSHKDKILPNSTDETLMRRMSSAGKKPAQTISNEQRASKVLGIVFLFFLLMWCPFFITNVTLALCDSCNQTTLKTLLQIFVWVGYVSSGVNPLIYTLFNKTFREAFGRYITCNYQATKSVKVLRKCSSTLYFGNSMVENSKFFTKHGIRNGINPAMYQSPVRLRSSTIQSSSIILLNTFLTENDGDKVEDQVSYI

Row | Compound | IC50 [1] [nM] | inhibition [2] [%] | inhibition [3] [%] | inhibition [6] [%] | inhibition [7] [%] | inhibition [9] [%] | inhibition [10] [%] | also measured
1 | COc1ccccc1N1CCN(CC(C(=O)NC(C)(C)C)c2ccccc2)CC1 (centres undefined) | 33.9 | 27 | 37 | 20 | 14 | 10 | 20 | inhibition [4]: 37%; IC50 [5]: 1491 nM; minimal effective dose (Rattus norvegicus [8]; Rattus norvegicus, sc, read-out: MED): 3 mg/kg
2 | COc1ccccc1N1CCN(C[C@H](C(=O)NC(C)(C)C)c2ccccc2)CC1 | 437 | 21 | 14 | 2 | 4 | 7 | 7 | inhibition [4]: 13%; IC50 [11]: 2781 nM
3 | COc1ccccc1N1CCN(C[C@@H](C(=O)NC(C)(C)C)c2ccccc2)CC1 (stereo in doubt; (R)-5) | – | – | – | – | – | – | – | MED (Rattus norvegicus [8]): 10 mg/kg
4 | CCCN(CCC)C1CCc2cccc(O)c2C1 (centres undefined) [8-OH-DPAT] | – | – | – | – | – | – | – | Decrease (Rattus norvegicus [12]): 19.2%
5 | COc1ccccc1N1CCN(C[C@@H](C(=O)NC(C)(C)C)c2ccccc2)CC1 [listing 1 of 2 here] | – | 22 | 50 | 22 | 20 | 11 | 12 | –
6 | COc1ccccc1N1CCN(C[C@@H](C(=O)NC(C)(C)C)c2ccccc2)CC1 (stereo in doubt; (S)-5) | – | – | – | – | – | – | – | MED (Rattus norvegicus [8]): 1 mg/kg
7 | O=C1CC2(CCCC2)CC(=O)N1CCCCN1CCN(c2ncccn2)CC1 [BUSPIRONE] | – | – | – | – | – | – | – | Decrease (Rattus norvegicus [13]): 39.9%; IC50 (Adrenergic receptor beta): > 1000 nM
8 | COc1ccccc1N1CCN(C[C@@H](C(=O)NC(C)(C)C)c2ccccc2)CC1 [listing 2 of 2 here] | 15.5 | – | – | – | – | – | – | IC50 [14]: 1393 nM; IC50 [15]: 1878 nM
9 | COc1ccccc1N1CCN(CCN2C(=O)CC3(CCCC3)CC2=O)CC1.Cl.Cl | – | – | – | – | – | – | – | Decrease (Rattus norvegicus [16]): 37.6%

Reference: ChEMBL document CHEMBL1127019, “(S)-N-tert-butyl-3-(4-(2-methoxyphenyl)-piperazin-1-yl)-2-phenylpropanamide [(S)-WAY-100135]: a selective antagonist at presynaptic and postsynaptic 5-HT1A receptors” (J Med Chem, 1993)
